# Results as given in ChEMBL document CHEMBL2169771, “Mechanistic aspects of the photodynamic inactivation of Candida albicans induced by cationic porphyrin derivatives” (Eur J Med Chem, 2012).
# Activity calls are given as the source filed them. The calls are words filed in the database; no cut-off is given here.
# Assays:
# Candida albicans [1] = assay: Antifungal activity against 10^6 CFU/mL Candida albicans PC31 assessed as cell survival at 5 uM preincubated for 30 mins in dark followed by irradiation measured after 30 mins; format: functional
# Candida albicans [2] = assay: Photocytotoxicity against Candida albicans PC31 assessed as release of intracellular DNA and protein at 5 uM preincubated for 30 mins in dark followed by irradiation measured after 30 mins by UV-vis spectroscopic analysis; format: functional, organism-based
# How it was run: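 PC31 cells (~10^7 CFU/mL in 2 mL PBS) were incubated with 5 µM porphyrin for 30 min in the dark, then irradiated 30 min with visible light (162 J/cm²). After centrifugation at 13,000 rpm for 5 min, supernatants were scanned by UV–visible spectroscopy, with absorbance at 260 nm taken as the release read-out. Freeze–thaw lysis in liquid nitrogen gave the positive control.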
# Candida albicans [3] = assay: Photocytotoxicity against Candida albicans PC31 assessed as change in cell morphology at 5 to 10 uM preincubated for 30 mins in dark followed by irradiation measured after 30 mins by transmission electron microscopy; format: functional, organism-based
# How it was run: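 PC31 suspensions (~10^7 CFU/mL) were given 5 or 10 µM sensitizer for 30 min in the dark at 37 °C, then irradiated 30 min with visible light (162 J/cm²). Cells were fixed in 4% formaldehyde/2% glutaraldehyde in 0.1 M cacodylate for 2 h, then post-fixed in 1% OsO4. They were acetone-dehydrated, Araldite-embedded, cut at 80–100 nm, stained with uranyl acetate and lead citrate, and imaged by TEM.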
# Nucleic Acid [4] = assay: Binding affinity to Candida albicans PC31 DNA assessed as genomic DNA cleavage at 5 uM preincubated for 30 mins in dark followed by irradiation measured after 30 mins by agarose gel electrophoresis; format: nucleic-acid assay
# How it was run: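 PC31 cells (~10^7 CFU/mL in PBS) received 5 µM sensitizer for 30 min at 37 °C in the dark, then 30 min visible light (162 J/cm²). Genomic DNA was extracted with a commercial kit immediately after irradiation. It was run on 1% agarose in TBE (pH 8) at 2.9 V/cm for 2 h beside an irradiated control.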
# Candida albicans [5] = assay: Antifungal activity against 10^7 CFU/mL Candida albicans PC31 preincubated for 30 mins in dark followed by irradiation measured after 30 mins; format: functional, organism-based; conditions: PC31, light or radiation study
# How it was run: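 IC50 was derived from PBS suspensions of PC31 (~10^7 CFU/mL) treated with 0.1–10 µM porphyrin for 30 min in the dark at 37 °C. Cells were then irradiated for 30 min with water-filtered visible light from a 150 W lamp. Survival was counted as CFU on Sabouraud agar after ~48 h at 37 °C.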
# Candida albicans [6] = assay: Antifungal activity against 10^7 CFU/mL Candida albicans PC31 assessed as cell survival at 5 uM preincubated for 30 mins in dark followed by irradiation measured after 30 mins; format: functional
# How it was run: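 C. albicans PC31 grown overnight in Sabouraud broth at 37 °C to stationary phase, then resuspended in 10 mM PBS pH 7.0 at ~10^7 CFU/mL. Incubated with 5 µM porphyrin for 30 min in the dark at 37 °C. Irradiated 30 min with visible light from a 150 W lamp, water-filtered (fluence 162 J/cm²). CFU counted on Sabouraud agar after ~48 h at 37 °C, plated in triplicate. Three separate experiments, mean ± SD.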
# Nucleic Acid [7] = assay: Binding affinity to calf thymus DNA assessed as reduction in electrophoretic DNA mobility at 20 uM after 1 to 5 hrs irradiation by agarose gel electrophoresis; format: nucleic-acid assay; conditions: Bos taurus
# How it was run: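 Calf thymus double-stranded DNA (1.3 × 10^-4 M, in base pairs) mixed with 20 μM sensitizer in TE buffer (10 mM Tris-HCl, 1 mM EDTA, pH 7.6). Irradiated with visible light (90 mW/cm²) at room temperature for 1, 2, 3, 4 or 5 h. Samples then run on 1% agarose gels in TBE buffer (pH 8) at 2.9 V/cm for 2 h. Controls: DNA alone, DNA with sensitizer in dark, irradiated DNA.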
# Nucleic Acid [8] = assay: Binding affinity to calf thymus DNA by spectrophotometric analysis; format: nucleic-acid assay; conditions: Bos taurus
# How it was run: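 Absorbance titration: concentrated calf thymus DNA stock was added to ~2 µM porphyrin in PBS. Apparent KDNA was calculated from the Soret-maximum absorbance change, assuming 1:1 stoichiometry and DNA in large excess, via a double-reciprocal fit (1/ΔA vs 1/[DNA]). Three separate experiments, mean ± SD.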
# Nucleic Acid [9] = assay: Binding affinity to calf thymus DNA assessed as DNA cleavage at 20 uM by agarose gel electrophoresis in absence of irradiation; format: nucleic-acid assay; conditions: Bos taurus
# How it was run: (§1)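 Calf thymus DNA (1.3 × 10^-4 M, base pairs) was mixed with 20 µM sensitizer in TE buffer (10 mM Tris-HCl, 1 mM EDTA, pH 7.6). Mixtures were irradiated in open tubes with visible light (90 mW/cm²) at room temperature for 1–5 h; dark controls were included. Samples were run on 1% agarose in TBE at 2.9 V/cm for 2 h.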
# Nucleic Acid [10] = assay: Binding affinity to calf thymus DNA assessed as DNA cleavage at 20 uM after 5 hrs irradiation by agarose gel electrophoresis; format: nucleic-acid assay; conditions: Bos taurus; how it was run: as §1
# Nucleic Acid [11] = assay: Binding affinity to calf thymus DNA assessed as DNA cleavage at 20 uM after 1 hr irradiation by agarose gel electrophoresis; format: nucleic-acid assay; conditions: Bos taurus; how it was run: as §1
# Nucleic Acid [12] = assay: Binding affinity to calf thymus DNA assessed as DNA cleavage at 20 uM after 2 hrs irradiation by agarose gel electrophoresis; format: nucleic-acid assay; conditions: Bos taurus; how it was run: as §1
Structure (SMILES),log10CFU/ml (Candida albicans [1]),Activity (Candida albicans [2]),Activity (Candida albicans [3]),Activity (Nucleic Acid [4]),IC50 (Candida albicans [5]),log10CFU/ml (Candida albicans [6]),Activity (Nucleic Acid [7]),Kapp (Nucleic Acid [8]),Activity (Nucleic Acid [9]),Activity (Nucleic Acid [10]),Activity (Nucleic Acid [11]),Activity (Nucleic Acid [12])
C[n+]1ccc(-c2c3nc(c(-c4cc[n+](C)cc4)c4ccc([nH]4)c(-c4cc[n+](C)cc4)c4ccc([nH]4)c(-c4cc[n+](C)cc4)c4nc2C=C4)C=C3)cc1 [TMPYP4],5,inactive,Active,inactive,410 nM,3.5,Active,4.4 ×10⁵ /M,,,,
C[N+](C)(C)c1ccc(-c2c3nc(c(-c4ccc([N+](C)(C)C)cc4)c4ccc([nH]4)c(-c4ccc([N+](C)(C)C)cc4)c4nc(c(-c5ccc(C(F)(F)F)cc5)c5ccc2[nH]5)C=C4)C=C3)cc1,5,inactive,Active,inactive,160 nM,3.5,,6.7 ×10⁵ /M,inactive,50%,19.7%,
C[N+](C)(C)c1ccc(-c2c3nc(c(-c4ccc([N+](C)(C)C)cc4)c4ccc([nH]4)c(-c4ccc([N+](C)(C)C)cc4)c4nc(c(-c5ccc([N+](C)(C)C)cc5)c5ccc2[nH]5)C=C4)C=C3)cc1,5,inactive,Active,inactive,230 nM,3.5,,7.5 ×10⁵ /M,,,59.3%,> 90%
